Assay [1] deals with Salmonidae. Description: Effect on thermal stability of salmon testes duplex DNA assessed as transition temperature. In a few lines: (§1)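 Thermal melting. Salmon testes duplex DNA at 15 μM base pairs, with macrocyclic ligand at 15 μM. Telomeric d[T2G3(T2AG3)3A] at 4 μM strand, with macrocyclic ligand at 20 μM. Buffer was 10 mM EPPS pH 7.5, with KCl added to 50 mM total K+. Transition temperature was taken for DNA with and without ligand.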

Assay [2] is described as follows: Cytotoxicity against human KB3-1 cells by MTT assay. The format is functional, cell-based. As to conditions: KB 3-1. Background: Tetrazolium assays rely on reduction of a dye to a coloured formazan, in cell work by metabolically active cells.
Assay [3] is filed under the species Homo sapiens. Kind of assay: Binding affinity to […] human telomeric DNA sequence d[T2G3(T2AG3)3A] assessed as transition temperature. The gist of the method:
as §1

A short description of assay [4]: Cytotoxicity against human RPMI8402 cells by MTT assay. As to conditions: RPMI 8402. In kind it is functional, cell-based.
Assay [5] concerns Salmonidae. Kind of assay: Binding affinity to salmon testes duplex DNA assessed as transition temperature. In a few lines: as §1
For assay [6], the species on record is Homo sapiens. Description: Effect on thermal stability of G-quadruplex human telomeric DNA sequence d[T2G3(T2AG3)3A] assessed as transition temperature. In a few lines:
as §1

The test system of a further assay is P388. Description: Cytotoxicity against mouse P388 cells by MTT assay. In kind it is functional, cell-based.
Assay [7] can be described thus: Cytotoxicity against human KBV1 cells by MTT assay. In kind it is functional, cell-based. As to conditions: KB-V1.
The nature of assay [8]: Cytotoxicity against human KBH5.0 cells by MTT assay. In kind it is functional, cell-based. As to conditions: KBH5.0 cell.

Active and inactive are the calls of the source. The calls are words filed in the database; no cut-off is given here.

The IC50 is the concentration that gives 50% inhibition. High values mean weaker potency, low ones greater potency.

`CC(C)[C@@H]1NC(=O)c2coc(n2)-c2coc(n2)-c2coc(n2)C/C=C/c2coc(n2)-c2coc(n2)-c2coc1n2`: the result with Salmonidae [1] and in the assay on Salmonidae [5] was inactive. Further, the IC50 was found to be 38 nM in [2]; 25 nM in assay [4]; 45 nM in the assay with P388; 3300 nM in assay [7]; 43 nM in assay [8]. Also, the result in the assay listed under Homo sapiens [3] and in the assay filed under Homo sapiens [6] was Active.
Take `CC(C)[C@@H]1NC(=O)c2coc(n2)-c2coc(n2)-c2coc(n2)[C@H](C(C)C)NC(=O)c2coc(n2)-c2coc(n2)-c2coc1n2` [HEXAOXAZOLE DIVALINE]: the result in the assay on Salmonidae [1] and in the assay on Salmonidae [5] was inactive. For the same compound, the 50% inhibitory concentration (IC50) is 300 nM in assay [2]; 410 nM in assay [4]; 500 nM in the assay with P388; 8000 nM in [7]; 500 nM in assay [8]. Moreover, the outcome in the assay filed under Homo sapiens [3] and in the assay listed under Homo sapiens [6] was Active.

The values above are taken from ChEMBL document CHEMBL1157428, “Ring-closing metathesis for the synthesis of a highly G-quadruplex selective macrocyclic hexaoxazole having enhanced cytotoxic potency” (Bioorg Med Chem Lett, 2008).
